Series [1] deals with RAW264.7. As to the kind of experiment: Antiinflammatory activity in mouse RAW264.7 cells assessed as inhibition of LPS-induced NO production at 1 uM incubated for 10 mins prior to LPS-challenge measured after 18 hrs by Griess method relative to control. The class given is functional. The gist of the method:
(§1)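 RAW264.7 cells (DMEM, 10% FBS, 37 °C, 5% CO2) seeded at 2.5 × 10^5 cells/well. After 6 h, nonadherent cells were washed off. Adherent cells were exposed to test compound for 10 min, then to LPS (E. coli 055:B5, final 10 µg/mL) for 18 h. Supernatant nitrite was measured by Griess reaction. Inhibition % = (A−B)/(A−C)×100, with C as the no-LPS control. IC50 was read graphically; N = 4, mean ± SEM. CAPE was the reference.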
Background: Nitrite, measured by Griess reagent, commonly stands in for NO production.

The test system of series [2] is RAW264.7. The series can be described thus: Antiinflammatory activity in mouse RAW264.7 cells assessed as inhibition of LPS-induced NO production at 10 uM incubated for 10 mins prior to LPS-challenge measured after 18 hrs by Griess method relative to control. The class given is functional. The method, boiled down: as §1
The test system of series [3] is RAW264.7. The series can be described thus: Antiinflammatory activity in mouse RAW264.7 cells assessed as inhibition of LPS-induced NO production at 30 uM incubated for 10 mins prior to LPS-challenge measured after 18 hrs by Griess method relative to control. The class given is functional. The method, boiled down:
as §1

Series [4] in a line: Cytotoxicity against mouse RAW264.7 cells assessed as cell viability at 3 uM after 18 hrs by MTT assay. The class given is cell-based. The following applies: read-out: Activity. The method, boiled down: (§2)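 MTT viability assay. RAW264.7 cells seeded at 1.0 × 10^5 cells/well; after 6 h, nonadherent cells were washed off. Adherent cells were cultured with test compound for 18 h. MTT (5 mg/mL in PBS) was added for 2 h at 37 °C. Formazan was dissolved in isopropanol with 0.04 M HCl and OD read at 570 nm (reference 655 nm).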

The nature of series [5]: Cytotoxicity against mouse RAW264.7 cells assessed as cell viability at 10 uM after 18 hrs by MTT assay. The class given is cell-based. The settings on record: read-out: Activity. The method, boiled down: as §2
The nature of series [6]: Cytotoxicity against mouse RAW264.7 cells assessed as cell viability at 30 uM after 18 hrs by MTT assay. Type of series: cell-based. The settings on record: read-out: Activity. The gist of the method: as §2
A general note: Tetrazolium dyes change colour on reduction, which living cells bring about.

Series [7] deals with RAW264.7. As to the kind of experiment: Antiinflammatory activity in mouse RAW264.7 cells assessed as inhibition of LPS-induced NO production incubated for 10 mins prior to LPS-challenge measured after 18 hrs by Griess method. Type of series: functional, cell-based. The method, boiled down: as §1
Series [8] relates to RAW264.7. The series can be described thus: Antiinflammatory activity in mouse RAW264.7 cells assessed as inhibition of LPS-induced iNOS expression at 1 to 30 uM incubated for 10 mins prior to LPS-challenge measured after 12 hrs by Western blot analysis. Type of series: functional, cell-based. The gist of the method:
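RAW264.7 cells (5.0 × 10^6/well, 6-well) adhered for 6 h. Compound was added for 10 min, then LPS (final 10 µg/mL) for 12 h. Lysates were sonicated and normalized by BCA. 50 µg protein/lane was run on 10% SDS–PAGE and transferred to PVDF. Blots were probed for iNOS and β-actin (primary 1:1000, HRP secondary 1:5000) and detected by ECL.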
For orientation: Immunoblotting shows a protein as a band on a membrane.

The test system of series [9] is RAW264.7. As to the kind of experiment: Inhibition of SAPK/JNK phosphorylation in LPS-induced mouse RAW264.7 cells at 1 to 30 uM incubated for 10 mins prior to LPS-challenge measured after 30 mins by Western blot analysis. Type of series: cell-based. The gist of the method: (§3)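 RAW264.7 cells (5.0 × 10^6/well) adhered for 6 h. Compound was added for 10 min, then LPS (final 10 µg/mL) for 30 min. BCA-normalized lysates, 25 µg/lane, were run on 10% SDS–PAGE and transferred to PVDF. Phospho-proteins (p-JNK, p-p38, p-STAT1 Ser727) were blocked in Blocking One-P, others (NF-κB p65) in Blocking One. Primary antibodies 1:1000 for 1 h at rt; detection by ECL.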

Series [10] deals with MAP kinase p38 (Mus musculus) (UniProt P47811+O08911+Q9WUI1+Q9Z1B7). The series can be described thus: Inhibition of p38 phosphorylation in LPS-induced mouse RAW264.7 cells at 1 to 30 uM incubated for 10 mins prior to LPS-challenge measured after 30 mins by Western blot analysis. Type of series: cell-based. The method, boiled down: as §3
The target in series [11] is T1, Signal transducer and activator of transcription 1 (Mus musculus) (UniProt P42225).
T1 sequence (whole entry): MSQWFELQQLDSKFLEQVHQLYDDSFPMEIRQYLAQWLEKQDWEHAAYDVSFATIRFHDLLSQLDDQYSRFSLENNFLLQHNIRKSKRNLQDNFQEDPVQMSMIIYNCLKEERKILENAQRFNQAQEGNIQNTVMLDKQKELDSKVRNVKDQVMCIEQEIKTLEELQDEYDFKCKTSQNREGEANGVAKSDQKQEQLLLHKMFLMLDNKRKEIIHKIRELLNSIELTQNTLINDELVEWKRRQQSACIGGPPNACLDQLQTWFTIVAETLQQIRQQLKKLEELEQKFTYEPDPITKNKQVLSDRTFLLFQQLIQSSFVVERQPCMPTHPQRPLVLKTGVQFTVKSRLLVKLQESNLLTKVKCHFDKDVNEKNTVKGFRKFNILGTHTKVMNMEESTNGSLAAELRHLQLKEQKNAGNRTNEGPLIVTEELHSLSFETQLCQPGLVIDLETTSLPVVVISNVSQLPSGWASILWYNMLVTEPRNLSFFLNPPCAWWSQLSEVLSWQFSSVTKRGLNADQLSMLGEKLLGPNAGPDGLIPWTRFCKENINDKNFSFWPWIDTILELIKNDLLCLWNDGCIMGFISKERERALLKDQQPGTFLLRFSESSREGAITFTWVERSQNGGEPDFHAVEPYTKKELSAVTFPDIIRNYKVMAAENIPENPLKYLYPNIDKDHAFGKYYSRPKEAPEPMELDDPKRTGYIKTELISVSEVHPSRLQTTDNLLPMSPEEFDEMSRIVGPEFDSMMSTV
As to the kind of experiment: Inhibition of STAT1 phosphorylation in LPS-induced mouse RAW264.7 cells incubated for 10 mins prior to LPS-challenge measured after 30 mins by Western blot analysis. The class given is cell-based. The gist of the method: as §3

Series [12] concerns RAW264.7. As to the kind of experiment: Antiinflammatory activity in mouse RAW264.7 cells assessed as inhibition of LPS-induced NO production at 3 uM incubated for 10 mins prior to LPS-challenge measured after 18 hrs by Griess method relative to control.
Series [13] deals with RAW264.7. The series can be described thus: Antiinflammatory activity in mouse RAW264.7 cells assessed as inhibition of LPS-induced NO production at 100 uM relative to control. The class given is functional. The gist of the method: as §1
Series [14] deals with RAW264.7. The series can be described thus: Antiinflammatory activity in mouse RAW264.7 cells assessed as inhibition of LPS-induced NO production at 30 uM relative to control. Type of series: functional. The gist of the method: as §1
Series [15] concerns RAW264.7. As to the kind of experiment: Antiinflammatory activity in mouse RAW264.7 cells assessed as inhibition of LPS-induced NO production relative to control. The class given is functional, cell-based. The method, boiled down: as §1
Series [16] deals with RAW264.7. The series can be described thus: Antiinflammatory activity in mouse RAW264.7 cells assessed as inhibition of LPS-induced NO production at 10 uM relative to control. Type of series: functional. The gist of the method: as §1

Activity calls are given as the source filed them. No cut-off for these calls is given here.

By inhibition is commonly meant the change of the read-out against control, counted positive when it falls. By IC50 is commonly meant the concentration that gives 50% inhibition. As for `CCCC(=O)c1c(O)c(C/C=C(\C)CCC=C(C)C)c(O)c2c([C@H](CC)OC(C)=O)cc(=O)oc12` [MAMMEASIN A], the inhibition at 1 µM in the series on RAW264.7 [1] turned out to be 27.5%. The inhibition at 10 µM in the series on RAW264.7 [2] amounted to 88.1%. In the series with RAW264.7 [3], the inhibition at 30 µM worked out at 92%. Further, in series [4], the viability at 18 h, 3 µM is 56.4%. Besides, in series [5], the viability at 18 h, 10 µM was 24.1%. Also, the viability at 18 h, 30 µM in series [6] worked out at 10.2%. For the same compound, the concentration for half-maximal inhibition (IC50) in the series on RAW264.7 [7] was 1800 nM. For the same compound, in the series with RAW264.7 [8], the inhibition result was “Active”. In addition, the inhibition entry (with RAW264.7 [9]; in [10]) was “inactive” throughout. Also, in series [11], the inhibition result is “Dose-dependent effect”. In addition, in the series with RAW264.7 [12], the inhibition at 3 µM was found to be 72.9%.

Take `COc1cccc(-c2cc(=O)c3ccccc3o2)c1N`: the inhibition at 100 µM in the series with RAW264.7 [13] is -2.4%.

For the compound `Oc1c2ccccc2c2c3c(cccc13)N=N2` [SP-600125], the inhibition at 30 µM in the series on RAW264.7 [14] is 74.6%. Also, the 50% inhibitory concentration (IC50) with RAW264.7 [15] was found to be 17000 nM.

With `Nc1n[nH]c2nnc(-c3c(-c4ccccc4)nn4ccccc34)cc12`, the inhibition at 10 µM in the series with RAW264.7 [16] worked out at 7.2%.

Take `CC(C)=CCc1c(O)c(C(=O)C(C)C)c(O)c2c(-c3ccccc3)cc(=O)oc12` [MESUOL]: in the series with RAW264.7 [1], the inhibition at 1 µM is 33.7%. Further, in the series with RAW264.7 [2], the inhibition at 10 µM amounted to 89.4%. In addition, in the series on RAW264.7 [3], the inhibition at 30 µM came out at 103%. In addition, the viability at 18 h, 3 µM in [4] was 57.2%. Also, the viability at 18 h, 10 µM in [5] stood at 27.2%. Moreover, the viability at 18 h, 30 µM in series [6] was 10.1%. Besides, the 50% inhibitory concentration (IC50) in the series with RAW264.7 [7] was found to be 1300 nM. Besides, the inhibition result with RAW264.7 [8] was “Active”. The inhibition result (in the series with RAW264.7 [9]; in series [10]) was “inactive” in each case. Also, in [11], the inhibition result was “Dose-dependent effect”. Besides, the inhibition at 3 µM with RAW264.7 [12] stood at 83.4%.

Values taken from ChEMBL document CHEMBL2062365, “Suppressive effects of coumarins from Mammea siamensis on inducible nitric oxide synthase expression in RAW264.7 cells” (Bioorg Med Chem, 2012).
